Results from ChEMBL document CHEMBL1926642, “Relevance of the C-5 position to schweinfurthin induced cytotoxicity” (2011).

Columns and labels:
Format in all cases: functional
SK-MEL-2 = test: Growth inhibition of human SK-MEL-2 cells after 48 hrs by sulforhodamine B assay; conditions: SK-MEL-2, 48 h
OVCAR-4 = test: Growth inhibition of human OVCAR4 cells after 48 hrs by sulforhodamine B assay; conditions: OVCAR-4, 48 h
NCI-H23 = test: Growth inhibition of human NCI-H23 cells after 48 hrs by sulforhodamine B assay; conditions: NCI-H23, 48 h
SK-MEL-28 = test: Growth inhibition of human SK-MEL-28 cells after 48 hrs by sulforhodamine B assay; conditions: SK-MEL-28, 48 h
SF-539 = test: Growth inhibition of human SF539 cells after 48 hrs by sulforhodamine B assay; conditions: SF-539, 48 h
LOX IMVI = test: Growth inhibition of human LOXIMVI cells after 48 hrs by sulforhodamine B assay
U-251 = test: Growth inhibition of human U251 cells after 48 hrs by sulforhodamine B assay; conditions: U-251, 48 h
SK-OV-3 = test: Growth inhibition of human SKOV3 cells after 48 hrs by sulforhodamine B assay; conditions: SK-OV-3, 48 h
BT-549 = test: Growth inhibition of human BT549 cells after 48 hrs by sulforhodamine B assay; conditions: BT-549, 48 h
A549 = test: Growth inhibition of human A549 cells after 48 hrs by sulforhodamine B assay; conditions: A549, 48 h
CCRF-CEM = test: Growth inhibition of human CCRF-CEM cells after 48 hrs by sulforhodamine B assay
NCI-H522 = test: Growth inhibition of human NCI-H522 cells after 48 hrs by sulforhodamine B assay; conditions: NCI-H522, 48 h
A498 = test: Growth inhibition of human A498 cells after 48 hrs by sulforhodamine B assay; conditions: A498, 48 h
MDA-MB-231 = test: Growth inhibition of human MDA-MB-231/ATCC cells after 48 hrs by sulforhodamine B assay; conditions: MDA-MB-231, 48 h
SF-268 = test: Growth inhibition of human SF268 cells after 48 hrs by sulforhodamine B assay; conditions: SF-268, 48 h
HCC 2998 = test: Growth inhibition of human HCC2998 cells after 48 hrs by sulforhodamine B assay; conditions: HCC 2998, 48 h
CAKI-1 = test: Growth inhibition of human Caki1 cells after 48 hrs by sulforhodamine B assay; conditions: CAKI-1, 48 h
IGROV-1 = test: Growth inhibition of human IGROV1 cells after 48 hrs by sulforhodamine B assay; conditions: IGROV-1, 48 h
SK-MEL-5 = test: Growth inhibition of human SK-MEL-5 cells after 48 hrs by sulforhodamine B assay; conditions: SK-MEL-5, 48 h
OVCAR-8 = test: Growth inhibition of human OVCAR8 cells after 48 hrs by sulforhodamine B assay; conditions: OVCAR-8, 48 h
EKVX = test: Growth inhibition of human EKVX cells after 48 hrs by sulforhodamine B assay
SNB-19 = test: Growth inhibition of human SNB19 cells after 48 hrs by sulforhodamine B assay; conditions: SNB-19, 48 h
HCT-116 = test: Growth inhibition of human HCT116 cells after 48 hrs by sulforhodamine B assay; conditions: HCT-116, 48 h
SW-620 = test: Growth inhibition of human SW620 cells after 48 hrs by sulforhodamine B assay; conditions: SW-620, 48 h
MDA-MB-435 = test: Growth inhibition of human MDA-MB-435 cells after 48 hrs by sulforhodamine B assay; conditions: MDA-MB-435, 48 h
HL-60(TB) = test: Growth inhibition of human HL-60(TB) cells after 48 hrs by sulforhodamine B assay; conditions: HL-60, 48 h
Procedure, shortened: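 Run in the NCI 60 cell-line screen as the full 5-dose assay that follows initial single-dose testing; GI50 is read from the dose series.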

RPMI-8226 = test: Growth inhibition of human RPMI8226 cells after 48 hrs by sulforhodamine B assay; conditions: RPMI-8226, 48 h
OVCAR-3 = test: Growth inhibition of human OVCAR3 cells after 48 hrs by sulforhodamine B assay; conditions: OVCAR-3, 48 h
RXF 393 = test: Growth inhibition of human RXF393 cells after 48 hrs by sulforhodamine B assay; conditions: RXF 393, 48 h
[1] = read-out: pLC50 (the source's name) (converted)

COc1cc(/C=C/c2cc3c(c(OC)c2)O[C@]2(C)CC[C@@H](O)C(C)(C)[C@H]2C3)cc(O)c1C/C=C(\C)CCC=C(C)C
GI50 (SK-MEL-2): 5.37 µM | LC50 (SK-MEL-2): 27.5 µM | TGI (SK-MEL-2; read-out: pTGI (converted)): 12 µM | GI50 (OVCAR-4): 5.75 µM | LC50 (OVCAR-4): 28.8 µM | TGI (OVCAR-4; read-out: pTGI (converted)): 12.9 µM | GI50 (NCI-H23): 5.62 µM | LC50 (NCI-H23): 26.9 µM | TGI (NCI-H23; read-out: pTGI (converted)): 12.3 µM | GI50 (SK-MEL-28): 4.27 µM | CC50 (SK-MEL-28; [1]): 22.9 µM | TGI (SK-MEL-28; read-out: pTGI (converted)): 10.7 µM | GI50 (SF-539): 0.155 µM | LC50 (SF-539): 7.59 µM | TGI (SF-539; read-out: pTGI (converted)): 1.1 µM | GI50 (LOX IMVI): 1.41 µM | LC50 (LOX IMVI): 15.8 µM | TGI (LOX IMVI; read-out: pTGI (converted)): 5.01 µM | GI50 (U-251): 0.417 µM | LC50 (U-251): 19.5 µM | TGI (U-251; read-out: pTGI (converted)): 7.76 µM | GI50 (SK-OV-3): 3.24 µM | LC50 (SK-OV-3): > 50.1 µM | TGI (SK-OV-3; read-out: pTGI (converted)): 18.2 µM | GI50 (BT-549): 1.05 µM | LC50 (BT-549): 25.1 µM | TGI (BT-549; read-out: pTGI (converted)): 9.12 µM | LC50 (A549): 28.2 µM | GI50 (A549; read-out: GI50): 2.45 µM | GI50 (A549; read-out: pGI50 (converted)): 2.45 µM | TGI (A549; read-out: pTGI (converted)): 10.5 µM | GI50 (CCRF-CEM): 1.41 µM | LC50 (CCRF-CEM): > 50.1 µM | TGI (CCRF-CEM; read-out: pTGI (converted)): 13.8 µM | GI50 (NCI-H522): 4.47 µM | LC50 (NCI-H522): 32.4 µM | TGI (NCI-H522; read-out: pTGI (converted)): 12.3 µM | GI50 (A498): 1.82 µM | LC50 (A498): 21.9 µM | TGI (A498; read-out: pTGI (converted)): 8.32 µM | GI50 (MDA-MB-231): 2.04 µM | CC50 (MDA-MB-231; [1]): 19.5 µM | TGI (MDA-MB-231; read-out: pTGI (converted)): 7.76 µM | GI50 (SF-268): 2.45 µM | LC50 (SF-268): 21.4 µM | TGI (SF-268; read-out: pTGI (converted)): 9.33 µM | GI50 (HCC 2998): 1.7 µM | LC50 (HCC 2998): 22.4 µM | TGI (HCC 2998; read-out: pTGI (converted)): 10 µM | GI50 (CAKI-1): 1.12 µM | LC50 (CAKI-1): > 50.1 µM | TGI (CAKI-1; read-out: pTGI (converted)): 6.61 µM | GI50 (IGROV-1): 5.75 µM | LC50 (IGROV-1): 30.9 µM | TGI (IGROV-1; read-out: pTGI (converted)): 13.5 µM | GI50 (SK-MEL-5): 0.955 µM | LC50 (SK-MEL-5): 6.92 µM | TGI (SK-MEL-5; read-out: pTGI (converted)): 2.34 µM | GI50 (OVCAR-8): 5.5 µM | LC50 (OVCAR-8): 30.9 µM | TGI (OVCAR-8; read-out: pTGI (converted)): 13.2 µM | GI50 (EKVX): 2.09 µM | LC50 (50% lethal concentration) (EKVX): 32.4 µM | TGI (EKVX; read-out: pTGI (converted)): 10.7 µM | GI50 (SNB-19): 3.89 µM | LC50 (SNB-19): 41.7 µM | TGI (SNB-19; read-out: pTGI (converted)): 14.1 µM | GI50 (HCT-116): 3.24 µM | LC50 (HCT-116): 21.9 µM | TGI (HCT-116; read-out: pTGI (converted)): 9.77 µM | GI50 (SW-620): 1.23 µM | LC50 (SW-620): 14.1 µM | TGI (SW-620; read-out: pTGI (converted)): 3.98 µM | GI50 (MDA-MB-435): 4.27 µM | LC50 (MDA-MB-435): 28.8 µM | TGI (MDA-MB-435; read-out: pTGI (converted)): 11.7 µM | GI50 (HL-60(TB)): 1.51 µM | CC50 (HL-60(TB); [1]): 30.2 µM | TGI (HL-60(TB); read-out: pTGI (converted)): 6.61 µM | GI50 (RPMI-8226): 0.178 µM | LC50 (RPMI-8226): > 50.1 µM | TGI (RPMI-8226; read-out: pTGI (converted)): 1.55 µM | GI50 (OVCAR-3): 3.63 µM | LC50 (OVCAR-3): 23.4 µM | TGI (OVCAR-3; read-out: pTGI (converted)): 10.5 µM | GI50 (RXF 393): 0.0891 µM | LC50 (50% lethal concentration) (RXF 393): 4.17 µM | TGI (RXF 393; read-out: pTGI (converted)): 0.302 µM
